This is a sample that favours compounds with a hit; in the whole collection about 1.9% have one here.
bCat nuc transl: beta-catenin nuclear translocation modulation. hit rate 0.3% among 190,000. HeLa beta-catenin nuclear translocation, immunofluorescence imaging. nuclear translocation activity, % at 5 µM;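 active = nuclear translocation activity above 50% at 5 µM, with a well cell count of 50 or more; inconclusive = wells under 50 cells across six images, flagged as toxic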;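 also: per-cell ratio of nuclear to cytoplasmic median beta-catenin stain intensity; plate controls were DMSO negative control for no effect and GSK-3 inhibitor IX positive control for full effect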
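Test system: human HeLa cells, endogenous beta-catenin. Times: 24 h compound exposure, 37°C. Measured by: beta-catenin immunofluorescence imaging with DAPI.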
MT stabilizer: microtubule stabilization, imaging screen | HeLa tubulin immunostaining HCS, 24 h; share of cells brighter than vehicle mean+2SD | % tubulin-high responders, % at 10 µM | hit rate 0.83% among 200,000 | AID 2205;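 active = plate Z-score above 3 for both tubulin-high and condensed-nucleus cell shares, with cell loss under 80%, at 10 µM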;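 also: anti alpha tubulin signal scored within the nucleus-defined area of each cell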
ROMK mod: modulates human ROMK potassium channel activity; B-score at 10 µM; Tet-inducible ROMK, thallium flux fluorescence; actives lie on both sides; AID 1918; hit rate 2% among 130,000;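 active = signal ratio slope over the read window, or its plate-corrected B-score, at least 3 SD from the plate mean, either direction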;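 also: B-score of the F/F0 ratio slope over 7 to 12 s after thallium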
Target sequence (P48048 whole entry, looked up): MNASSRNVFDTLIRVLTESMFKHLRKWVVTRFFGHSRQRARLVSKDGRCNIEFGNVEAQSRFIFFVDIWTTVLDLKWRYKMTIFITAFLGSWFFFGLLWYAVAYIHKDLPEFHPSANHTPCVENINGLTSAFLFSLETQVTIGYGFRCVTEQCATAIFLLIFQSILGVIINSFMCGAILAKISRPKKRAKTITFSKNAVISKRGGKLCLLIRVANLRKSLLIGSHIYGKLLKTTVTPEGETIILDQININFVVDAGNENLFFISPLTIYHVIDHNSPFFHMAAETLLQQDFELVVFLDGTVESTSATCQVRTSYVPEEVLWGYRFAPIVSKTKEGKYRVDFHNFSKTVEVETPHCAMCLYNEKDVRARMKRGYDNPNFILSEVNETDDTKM
ROMK retest: retested hit modulating human ROMK potassium channel; shares compounds with ROMK mod; ROMK thallium flux, fluorescence ratio; hits give low values; normalized thallium flux (F/F0 slope) at 10 µM; hit rate 54% among 3,000; AID 1917;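 active = Flux at 10 µM at least 3 SD below or above vehicle control mean in one or both replicates; inconclusive = no clear call, values can overlap the other calls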
Starred values were filed as active, the others as inactive; ? = inconclusive; . = not tested or not shown.

SMILES	bCat nuc transl	MT stabilizer	ROMK mod	ROMK retest
NC(=O)C1CCN(S(=O)(=O)Cc2ccccc2Cl)CC1	-0.6	2.1	.	.
CCC(C)(C(=O)NC1CCCCC1)N(C(=O)CC1NC(=O)NC1=O)c1c(C)n(C)n(-c2ccccc2)c1=O (configuration not stated)	-3.0	2.2	0.607	.
Cc1cc(C)nc(SCc2ccc(C(=O)N/N=C/c3ccncc3)cc2)n1	0.1	2.3	1.54	.
Cc1ccc(-c2nc3ccccc3[nH]2)cc1NC(=O)c1sc2cc(Cl)ccc2c1Cl	1.4	2.8	.	.
O=C(NC(=S)N1CCN(c2c(Cl)cccc2[N+](=O)[O-])CC1)c1cccs1	-4.9	4.2	.	.
Cc1cc(C)c2nc(NC(=O)c3cc(C)on3)sc2c1	.	1.3	1.65	.
C/C(CC(C)(C)c1ccccc1)=N\NS(=O)(=O)c1ccccc1	-2.0	1.4	0.611	.
CCC(C(=O)Nc1nccs1)(C(F)(F)F)C(F)(F)F	-0.9	2.5	-0.0508	?
CCC(C)Oc1ccccc1C1CC(=O)NC2=C1C(=O)CCC2 (configuration not stated)	10.3	60.2*	2.77*	0.0925
N=C1/C(=C\c2ccc(OC(=O)c3ccco3)cc2)C(=O)N=C2SC=NN12	-1.5	1.5	-0.119	.
Cc1ccc(-c2noc(-c3ccoc3C)n2)cc1	0.5	2.4	0.471	.
N/C(=N\OC(=O)c1ccc(Cl)c([N+](=O)[O-])c1)c1ccccn1	-2.8	2.3	-3.77*	0.0793
O=C(O)CC(c1cccc([N+](=O)[O-])c1)N1Cc2ccccc2C1=O (configuration not stated)	1.5	2.8	1.16	.
Fc1ccc(COc2ccc(Br)cc2CNCc2ccncc2)cc1	4.2	2.8	-2.66*	0.0628*
Cn1cc(CN2CCN(c3ccc(Cl)cn3)CC2)c(-c2ccccc2F)n1	0.2	3.9	-0.0303	.
CCN(CC)CCNC(=O)C(=O)NCC1OCCN1S(=O)(=O)c1ccc([N+](=O)[O-])cc1 (configuration not stated)	-1.4	3.3	0.485	.
COc1ccc(Nc2cc(C)nc(NCc3ccccc3)n2)cc1	1.2	.	.	.
Cc1ccc(NC2=C/C(=N\S(=O)(=O)c3cccs3)c3ccccc3C2=O)c(C)c1	-0.9	28.3	-2.16	.
CCn1c(SCC(=O)N/N=C/c2ccc(O)c(OC)c2)nc2ccccc21	-1.1	2.4	.	.
Clc1ccccc1-c1nnc2sc(-c3ccccn3)nn12	-1.6	4.1	.	0.0785
CSCCCNC(=S)N1CCc2ccccc2C1	0.2	2.1	-1.92	.
N#Cc1cccc(C(c2nnnn2CCc2ccccc2)N2CCN(C3CCCCC3)CC2)c1 (configuration not stated)	-2.6	3.8	-3.13*	0.0576*
CCCCN(C(=O)/C=C/c1ccco1)c1c(N)n(Cc2ccccc2)c(=O)[nH]c1=O	0.2	1.3	0.589	.
O=C(Cc1cn(Cc2cccc(Cl)c2)c2ccccc12)N1CCCC1	-1.3	2.9	-3.18*	0.0593*
COc1cc(/C=C(/Sc2nnc(-c3ccc(F)cc3)o2)C(=O)O)ccc1OC(F)F	-3.1	2.6	-11*	0.0769
SMILES	bCat nuc transl	MT stabilizer	ROMK mod	ROMK retest
S=C1NCCc2ccc(Cl)cc2C1c1ccccc1Cl (configuration not stated)	-2.5	2.0	.	.
Cc1ccccc1N=Nc1c(C)[nH]n(-c2ccccc2)c1=O	0.2	1.7	0.442	.
Cc1[nH]c2ccccc2c1CN1CCC(CO)(Cc2ccccc2)CC1	1.6	4.2	-1.47	.
CC1=Nc2ccccc2/C1=C\c1sc(Nc2ccc(C)cc2)nc1O	40.2	8.5	2.01*	0.0949
Cn1cnc2cc(NC(=O)c3ccc(Cl)cc3)ccc21	-1.8	12.6	.	0.0819
CC(C)(C)c1cc(C(=O)NCc2cc(F)cc3c2OCOC3)n(Cc2ccccc2)n1	-1.7	.	.	0.0804
COc1cccc(OCCn2cccc2/C=C2/C(=N)N3OC(C)=CC3=NC2=O)c1	-1.4	3.5	-3.25*	0.0768
O=C(NCC1(c2ccccc2)CCCC1)c1ccc(Br)o1	-5.0	4.9	.	.
CCCc1[nH]nc2c1C(c1ccoc1)C(C#N)=C(N)O2 (configuration not stated)	-4.0	5.3	-3.71*	0.0524*
COc1ccc(CNC(=O)C/C(C)=N/NC(=O)c2cnccn2)cc1	1.1	2.1	-0.73	.
CCOc1ccccc1C(=O)NCC(=O)OCC(=O)NCCc1ccc(S(N)(=O)=O)cc1	.	2.7	-2.78*	0.0848
COc1ccc(S(=O)(=O)Nc2ccc(F)c(F)c2)cc1Cl	2.8	1.8	-3.2*	0.0586*
Clc1ccc2nc(C3CCN(Cc4ccccc4)CC3)[nH]c2c1	0.0	1.7	.	.
CCOC(=O)N1CCN(C(=O)CSc2ccc3nnc(CCNC(=O)c4ccc(OC)cc4)n3n2)CC1	-0.7	3.6	0.238	.
Cc1ccc(N2C(=O)CC(N3CCN(C4CCc5ccccc5C4)CC3)C2=O)cc1 (configuration not stated)	-3.0	1.6	-1.31	.
CCOC(=O)c1sc2nc(CSc3nc4ccccc4n3CC)[nH]c(=O)c2c1C	-0.8	2.1	.	.
O=C1c2ccccc2C(=O)N1CCCc1nc2ccccc2c(=O)n1-c1cccnc1	-0.4	2.1	.	.
CN1CCC(NC(=O)c2cccs2)CC1	2.5	4.2	.	0.0754
O=C(O)Cc1csc(-c2ccc(F)cc2)n1	-2.3	1.5	2.95*	?
Cc1cc(C(F)(F)F)n2nc(-c3cnn(C)c3C(F)(F)F)c(Br)c2n1	0.4	2.9	-0.513	.
Cc1ccc(N/C=C/C(=O)c2cccs2)cc1	-4.9	1.1	0.959	.
CNC(=S)N1CCN(C(=O)C2CCCO2)CC1 (configuration not stated)	-3.1	2.3	1.28	.
CCOc1ccc(N2C(=O)CC(N3CCN(C4CCc5ccccc5C4)CC3)C2=O)cc1 (configuration not stated)	-0.5	2.2	-2.13*	0.0643*
O=C(c1cc2ccc([N+](=O)[O-])cc2oc1=O)N1CCOCC1	0.2	3.7	-0.363	.
COCC(=O)Nc1ncc(S(=O)(=O)c2ccc([N+](=O)[O-])cc2)s1	-4.4	2.0	0.47	.
SMILES	bCat nuc transl	MT stabilizer	ROMK mod	ROMK retest
Cc1cc(C)nc(SCc2ccc(C(=O)N/N=C/c3ccccn3)cc2)n1	1.4	6.2	-13*	0.085
NC1=NC[C@H](CC2CCCCC2)N1CCc1cc(C(F)(F)F)cc(C(F)(F)F)c1	-2.0	.	.	0.0498*
CCNC(=S)Nc1cc(OCC)c(NC(=O)c2cccs2)cc1OCC	-2.0	3.2	.	.
CCOC(=O)CCCOC(=O)c1ccc(S(=O)(=O)N(C)C)cc1	-3.5	3.1	.	0.0799
CCc1ccc2nc(SCC(=O)Nc3ccccc3N3CCOCC3)c(C#N)cc2c1	19.2	.	.	.
O=C(CN1C(=O)COc2ccccc21)N(Cc1cccnc1)Cc1ccccc1F	-0.4	2.6	.	.
CC1CCN(C(=O)CSc2ccc(-c3cccc([N+](=O)[O-])c3)nn2)CC1	0.4	3.9	0.505	.
N/C(CN1CCCCC1)=N\S(=O)(=O)c1cc(Cl)cc(Cl)c1	-2.0	.	.	.

From PubChem BioAssay
